From ChEMBL document CHEMBL4513216, “Probing the Open Global Health Chemical Diversity Library for Multistage-Active Starting Points for Next-Generation Antimalarials” (ACS Infect Dis, 2020)

Experiment: Toxicity liver stage against HepG2, at 10uM
Assay type: cell-based
Set-up: test concentration 10 uM, cell line HepG2-A16-CD81EGFP
Settings: human, HepG2-A16-CD81EGFP cells; read-out: INHIBITION
Summary of the method: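 Uninfected HepG2-A16-CD81EGFP cells, 3 × 10^3 per well, 1536-well, plated on prespotted compound at 10 μM final, parasite-free screening media added to match infected plates; puromycin 10 μM positive, DMSO 0.5% negative; run in parallel with 48 h PbLuc assay at 37 °C, 5% CO2; viability by CellTiter-Glo luminescence, normalized to controls.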

COC(=O)Cn1c(C)cc(=O)n2nc(-c3cccs3)nc12
cytotoxicity at 10 µM: 8.74%

O=C(NCCCN1CCOCC1)c1ccc(-n2ccc3ccccc32)s1
cytotoxicity at 10 µM: -3.42%

COc1cc(CN2CCCCCC2c2cccs2)cc(OC)c1OC (stereo not drawn)
cytotoxicity at 10 µM: 33.3%

Cc1cc(Cl)ccc1-n1ncc(C(=O)N(C)CCc2ccccn2)c1N
cytotoxicity at 10 µM: -7.3%

O=C(O)c1cc(S(=O)(=O)Nc2cnn(C3CCOCC3)c2)ccc1F
cytotoxicity at 10 µM: -10.9%

CC(C)NC(=O)N1CCCC2(CC(C(=O)Nc3ccccc3)=NO2)C1 (stereo not drawn)
cytotoxicity at 10 µM: -3.36%

COCC(=O)N1Cc2nccn2CC(COc2cccnc2)C1 (stereo not drawn)
cytotoxicity at 10 µM: 5.41%

Cc1ccc(C)c(NC(=O)Nc2c[nH]c(=O)[nH]c2=O)c1
cytotoxicity at 10 µM: 0.0452%

CCCc1nc(NCCCOC)c2c(n1)c(C)nn2CC
cytotoxicity at 10 µM: 24.6%

CNC(=O)CCc1cc(C2CCCN2C(=O)CO)nc(C)n1 (stereo not drawn)
cytotoxicity at 10 µM: -0.785%

CC(C)N1CC(c2ccnc(Nc3nccs3)n2)C1
cytotoxicity at 10 µM: 1.18%

Cc1ccc(OCCN2CCC(c3nc(C)n4c(C)csc34)CC2)cc1
cytotoxicity at 10 µM: 1.94%

CC(C(=O)N1CCOCC1)n1nc(-c2cccs2)cc(N)c1=O (stereo not drawn)
cytotoxicity at 10 µM: 8.74%

CN(C)C(=O)C1CN(c2ccncn2)CCN(C2CCOCC2)C1 (stereo not drawn)
cytotoxicity at 10 µM: -0.621%

O=C(CCn1c(C(F)(F)F)cc2cccnc21)N1CCC(O)CC1
cytotoxicity at 10 µM: -28.5%

COc1ccccc1C1=NOC(CC2(C(=O)O)CCOCC2)C1 (stereo not drawn)
cytotoxicity at 10 µM: -9.9%

CC(=O)N1CCC(c2cnc(-c3c(C)nn(C)c3C)cn2)CC1
cytotoxicity at 10 µM: -33.6%

Cc1ncc(CNC(=O)CCc2cccs2)c(C2CCCN2C)n1 (stereo not drawn)
cytotoxicity at 10 µM: -9.72%

CCCN(C(=O)c1cnccn1)c1nc2c(s1)CCc1c-2cnn1C
cytotoxicity at 10 µM: -16.7%

C=Cc1ccc(CN2CCCC3(CNC(=O)c4ccccc4O3)C2)cc1 (stereo not drawn)
cytotoxicity at 10 µM: -22.6%

CS(=O)(=O)N1CCCC(Cc2cncc(Br)c2)CC1 (stereo not drawn)
cytotoxicity at 10 µM: 2.16%

Cc1ncc(C(=O)N2CCCC(Cc3nccs3)C2)cn1 (stereo not drawn)
cytotoxicity at 10 µM: -2.03%

O=C1Nc2ccccc2CNC12CCN(CC1CCNC1)CC2 (stereo not drawn)
cytotoxicity at 10 µM: 6.61%

COc1ccc(SCC2CNc3nc4ccccc4c(=O)n32)cc1 (stereo not drawn)
cytotoxicity at 10 µM: 7.69%

CC(O)CNC(=O)Nc1ccc(Br)cc1Br (stereo not drawn)
cytotoxicity at 10 µM: -1.45%

CN1CCOC(C(=O)N(C)c2ccc3c(c2)CCO3)C1 (stereo not drawn)
cytotoxicity at 10 µM: -45.4%

CCCS(=O)(=O)NC(C)c1cccc(-n2cccn2)c1 (stereo not drawn)
cytotoxicity at 10 µM: 3.65%

CC(OCC1CC1)C(=O)N1CCCN(c2cccnn2)CC1 (stereo not drawn)
cytotoxicity at 10 µM: 8.13%

COc1ccc(CNC(=O)c2ccoc2CN2CCNC(=O)C2)cc1
cytotoxicity at 10 µM: 6.41%

NC(c1ccccc1)c1ccc(OC(F)F)cc1 (stereo not drawn)
cytotoxicity at 10 µM: 1.79%

Cc1ccc(CN(C)C(=O)NCC(=O)NC(C)(C)C)s1
cytotoxicity at 10 µM: 0.136%

Cc1ccc(CN(C)C(=O)NCC(C)(C)CCS(C)(=O)=O)s1
cytotoxicity at 10 µM: 6.24%

Cc1nc(CC2CCCN(Cc3nc(N)c4ccccc4n3)C2)no1 (stereo not drawn)
cytotoxicity at 10 µM: -41.3%

N#CCCN(Cc1ccco1)C(=O)CN1CCCC1c1cccs1 (stereo not drawn)
cytotoxicity at 10 µM: -2.56%

COCCOc1ccc(NC(=O)N(CCCO)CC(C)(C)C)cn1
cytotoxicity at 10 µM: -7.85%

CCC(C)(CC(=O)OC)NC(=O)c1ccc2[nH]ccc2c1 (stereo not drawn)
cytotoxicity at 10 µM: -2.8%

COc1ccc(CCCC(=O)NCc2c(C)noc2C)cc1F
cytotoxicity at 10 µM: -6.35%

COc1c(CNCc2ccc(N3CCOCC3)cc2)c(C)nn1C
cytotoxicity at 10 µM: 2.1%

Cc1ccc(F)cc1NC(=O)CNc1cccc2c1CCCC2
cytotoxicity at 10 µM: 4.33%

Cc1nn(C)c(N(C)C)c1CNCc1cnn(Cc2ccccc2)c1
cytotoxicity at 10 µM: -5.6%

COc1cc(C(=O)N(CCC#N)Cc2ccccn2)ccc1C
cytotoxicity at 10 µM: 11.3%

CCOCCC(=O)NC1(c2cccc(Br)c2)CC1
cytotoxicity at 10 µM: 7.53%

CC(C)(C)c1nnc(CN2CCN(C(=O)N3CCCCC3)CC2)o1
cytotoxicity at 10 µM: 2.44%

CN(C)c1ccc(C(=O)N(CCO)CC2CC2)c(F)c1
cytotoxicity at 10 µM: 5.25%

COCCN(Cc1cccnc1)S(=O)(=O)c1cccc(F)c1F
cytotoxicity at 10 µM: -1.89%

CC(C)c1n[nH]c(C2CN(C(=O)c3cc(C4CC4)on3)CCO2)n1 (stereo not drawn)
cytotoxicity at 10 µM: -1.7%

O=C(C1CC=CC1)N1CCC2(CC1)OCCO2
cytotoxicity at 10 µM: 6.9%

CC(C)CC(=O)NCCCn1cncn1
cytotoxicity at 10 µM: -18.9%

Cc1cc(C(=O)N2CCN(CC(O)Cn3cccn3)CC2)c(C)o1 (stereo not drawn)
cytotoxicity at 10 µM: -4.76%

Cc1ccc(NC(=O)C2CCc3ccccc3N2)cc1 (stereo not drawn)
cytotoxicity at 10 µM: -5.57%

Cc1nnc2n1CCN(C(=O)CN1C(=O)CSc3ccccc31)C2
cytotoxicity at 10 µM: 0.442%

CNS(=O)(=O)CCCN1CCN(C(C)c2cccnc2)CC1 (stereo not drawn)
cytotoxicity at 10 µM: -10.7%

COc1ccc(CCNC(=O)CC(NC(N)=O)c2ccccc2)cc1 (stereo not drawn)
cytotoxicity at 10 µM: 2.19%

N#Cc1cc(N2CCC(S(N)(=O)=O)CC2)c2ccccc2n1
cytotoxicity at 10 µM: -5.03%

CS(=O)(=O)Cc1ccc(C(=O)NCc2ccc(Cl)cc2Cl)cc1
cytotoxicity at 10 µM: -47.6%

O=C1C(Nc2ccc3nccnc3n2)CCN1c1ccccc1 (stereo not drawn)
cytotoxicity at 10 µM: 0.562%

Cc1nccn1C1CCCN(C(=O)Cn2ccc(=O)n(C)c2=O)C1 (stereo not drawn)
cytotoxicity at 10 µM: -5.17%

CN(CCOc1cccc(CNC(=O)C2CC2)c1)C1CCOCC1
cytotoxicity at 10 µM: -7.12%

CCc1nc(CN2CCCC(N(C)Cc3cnn(C)c3)C2)no1 (stereo not drawn)
cytotoxicity at 10 µM: -14.5%

CCc1nccn1C1CCCN(C(=O)c2cnc3ccccc3n2)C1 (stereo not drawn)
cytotoxicity at 10 µM: -4.61%

Cc1cccc(N2CCN(CCCNC(=O)c3nccn3C)CC2)c1
cytotoxicity at 10 µM: -0.679%

O=c1cc(CN2CCCC2)nc2n1CCCN(S(=O)(=O)C1CC1)C2
cytotoxicity at 10 µM: -3.56%

Cc1ccsc1C(=O)N1CCc2ncc(Cn3cccn3)n2CC1
cytotoxicity at 10 µM: -108%

COCCC1COC2(CCN(C(=O)c3ccco3)CC2)C1 (stereo not drawn)
cytotoxicity at 10 µM: 3.63%

O=c1c(-c2ccnc(NC3CCCCC3)n2)cnc2sc(Cl)cn12
cytotoxicity at 10 µM: -6.22%

CC(C)Nc1ncc(-c2csc(NC(=O)C[C@H]3COCCN3)n2)cn1
cytotoxicity at 10 µM: -8.69%

O=C(O)[C@@H]1CN(Cc2cnc(C3CCCCC3)nc2)C[C@H]1C1CC1
cytotoxicity at 10 µM: -10%

Cc1nn(C)c(C)c1CN(C)C(=O)c1cccc(CCC(C)(C)O)c1
cytotoxicity at 10 µM: 3.13%

CN(Cc1nc(CC2CC2)no1)CC1COc2ccccc2O1 (stereo not drawn)
cytotoxicity at 10 µM: -3.89%

Cc1ccc(OC2(C(=O)O)CCN(C(=O)c3ccccc3F)CC2)cn1
cytotoxicity at 10 µM: 2.75%

CCC(NC1Cc2ccccc2C1)c1ccc(S(C)(=O)=O)cc1 (stereo not drawn)
cytotoxicity at 10 µM: -2.02%

Cc1cc2ccccc2n1CCC(=O)N1CCC2(CC1)CNC(=O)C2
cytotoxicity at 10 µM: 0.105%

CCN(CC1=CCN(C)CC1)C(=O)CCOC
cytotoxicity at 10 µM: 5.09%

O=C1CCN(Cc2cnc3c(-c4ccccc4)cnn3c2)CCN1
cytotoxicity at 10 µM: 11%

O=C(NCCc1ccccc1)c1cn(CCNCc2cccnc2)nn1
cytotoxicity at 10 µM: -2.68%

Cc1cc(C(F)(F)F)nc(CNC(=O)CCC2CCCN(C)C2)n1 (stereo not drawn)
cytotoxicity at 10 µM: -53.9%

CC(C)CCC(=O)N1CCC(c2nnc(CN(C)CCO)n2C)CC1
cytotoxicity at 10 µM: 0.832%

CCc1nccn1CCC(=O)N1CC[C@H](CO)[C@H](O)C1
cytotoxicity at 10 µM: -1.2%

NCCn1cc(C(=O)NCc2ccccc2Cn2cccn2)nn1
cytotoxicity at 10 µM: 3.41%

COc1ccc(C(C(=O)O)N2CCN(C3CCCCC3)CC2)cc1OC (stereo not drawn)
cytotoxicity at 10 µM: -4.89%

CCN(CC)C(=O)c1c(Br)cnn1CC
cytotoxicity at 10 µM: 2.63%

Cc1nc(C(=O)N2CCCC(c3cccc(-n4ccnc4)n3)C2)co1 (stereo not drawn)
cytotoxicity at 10 µM: 8.31%

CN(C)Cc1ccnc(C2CCCN2Cc2cc[nH]n2)n1 (stereo not drawn)
cytotoxicity at 10 µM: -0.902%

CCN(CC)C(=O)c1ccc(CNc2cncc(-n3cccn3)n2)cc1
cytotoxicity at 10 µM: 7.18%

Cc1cn2c(n1)CCC(NC(=O)CCCn1cncn1)C2 (stereo not drawn)
cytotoxicity at 10 µM: -9.12%

CC(C)Oc1ccc(CNC(=O)NCc2ccncc2)cc1F
cytotoxicity at 10 µM: -18.3%

Cc1cnn(CC2CN(CC(=O)Nc3nccs3)CCO2)c1 (stereo not drawn)
cytotoxicity at 10 µM: -7.51%

CNc1cc(N2CCCC2CNCc2csc(C)n2)ncn1 (stereo not drawn)
cytotoxicity at 10 µM: -9.71%

Cc1ccc(C(=O)N2CCC(Oc3ccccc3)CC2)c(=O)[nH]1
cytotoxicity at 10 µM: -1.01%

CC(C)Oc1ccc(C(=O)NCc2ccc3c(c2)CCCN3C)cn1
cytotoxicity at 10 µM: -6.63%

CC(C)c1nc(CN(C)C2CCN(CCn3cc(C#N)cn3)C2)no1 (stereo not drawn)
cytotoxicity at 10 µM: -6.29%

CCn1nc2c(cc1=O)CN(CC(=O)Nc1nncs1)CC2
cytotoxicity at 10 µM: -0.284%

Cc1cnn(CC2CCCN2C(=O)c2cc3ccccc3c(=O)[nH]2)c1 (stereo not drawn)
cytotoxicity at 10 µM: -4.77%

O=C(CCc1ccccc1)N1CCCCC1Cn1cccn1 (stereo not drawn)
cytotoxicity at 10 µM: 3.78%

CCc1nnc2n1CCN(CCC(=O)Nc1cc(C)on1)C2
cytotoxicity at 10 µM: 4.23%

CN(Cc1ccco1)C(=O)[C@H]1CSCN1C(=O)OC(C)(C)C
cytotoxicity at 10 µM: -8.97%

CNc1nc(CNC(=O)Nc2cccc(-c3nnco3)c2)cs1
cytotoxicity at 10 µM: -5.26%

Cc1cc(CN(C)C(=O)NC2CCCN(c3ncccn3)C2)no1 (stereo not drawn)
cytotoxicity at 10 µM: -7.26%

Cc1ncc(CN(C)C2CCCN(Cc3noc(C4CC4)n3)C2)s1 (stereo not drawn)
cytotoxicity at 10 µM: -13.5%

c1ncn(CC2CCCN(Cc3nc(C4CC4)no3)C2)n1 (stereo not drawn)
cytotoxicity at 10 µM: -12.9%

CC(=O)NC(C)(C)C(=O)Nc1ncc(Cc2ccc(C)c(F)c2)s1
cytotoxicity at 10 µM: 0.987%

O=C(NCCOCC(F)(F)F)c1ccc(-c2ccco2)[nH]c1=O
cytotoxicity at 10 µM: -8.5%

Cc1ccc(N2CCCC(NCc3cccc4c3OCCO4)C2)nn1 (stereo not drawn)
cytotoxicity at 10 µM: -1.69%

Cc1cc(C)n(C2CCCN(C(=O)C3=NN(C)C(=O)CC3)C2)n1 (stereo not drawn)
cytotoxicity at 10 µM: -9.21%

O=C(CCNc1ncccn1)NCCc1ccn(-c2ccccc2)n1
cytotoxicity at 10 µM: 0.914%

c1cc(CN2Cc3nnn(CC4CC4)c3C(COCC3CC3)C2)co1 (stereo not drawn)
cytotoxicity at 10 µM: -0.336%

Cc1nc(CN2C(=O)CCC23CCN(Cc2cccn2C)CC3)cs1
cytotoxicity at 10 µM: 0.676%

CNCC(=O)N1CC(c2cc(Nc3ncccn3)nc(C)n2)C1
cytotoxicity at 10 µM: 4.19%

Cc1ccc(-c2ccc(CC3NCCN(C)C3=O)cc2)cc1 (stereo not drawn)
cytotoxicity at 10 µM: -25%

Cn1nnc2c1C(COCc1cccnc1)CN(Cc1ccoc1)C2 (stereo not drawn)
cytotoxicity at 10 µM: -2.55%

CC(=O)N1CCC2(CC1)CNc1c(F)cccc12
cytotoxicity at 10 µM: 4.79%

CC(C)Cn1cc2nc(N)[nH]cc-2c1=O
cytotoxicity at 10 µM: 5.26%

Cc1[nH]c2cc(C3CCN(C(=O)c4ccccn4)CC3)nn2c(=O)c1C
cytotoxicity at 10 µM: 0.636%
